Activity calls are given as the source filed them. The rule behind the calls is not given here.
Experiments:
[1] = target: T1, NAD-dependent protein deacetylase sirtuin-1 (Homo sapiens) (UniProt Q96EB6); test: Activation of human SIRT1 assessed as decrease in Km of enzyme for acetylated peptide substrate by mass spectrometry assay
T1 sequence (whole entry): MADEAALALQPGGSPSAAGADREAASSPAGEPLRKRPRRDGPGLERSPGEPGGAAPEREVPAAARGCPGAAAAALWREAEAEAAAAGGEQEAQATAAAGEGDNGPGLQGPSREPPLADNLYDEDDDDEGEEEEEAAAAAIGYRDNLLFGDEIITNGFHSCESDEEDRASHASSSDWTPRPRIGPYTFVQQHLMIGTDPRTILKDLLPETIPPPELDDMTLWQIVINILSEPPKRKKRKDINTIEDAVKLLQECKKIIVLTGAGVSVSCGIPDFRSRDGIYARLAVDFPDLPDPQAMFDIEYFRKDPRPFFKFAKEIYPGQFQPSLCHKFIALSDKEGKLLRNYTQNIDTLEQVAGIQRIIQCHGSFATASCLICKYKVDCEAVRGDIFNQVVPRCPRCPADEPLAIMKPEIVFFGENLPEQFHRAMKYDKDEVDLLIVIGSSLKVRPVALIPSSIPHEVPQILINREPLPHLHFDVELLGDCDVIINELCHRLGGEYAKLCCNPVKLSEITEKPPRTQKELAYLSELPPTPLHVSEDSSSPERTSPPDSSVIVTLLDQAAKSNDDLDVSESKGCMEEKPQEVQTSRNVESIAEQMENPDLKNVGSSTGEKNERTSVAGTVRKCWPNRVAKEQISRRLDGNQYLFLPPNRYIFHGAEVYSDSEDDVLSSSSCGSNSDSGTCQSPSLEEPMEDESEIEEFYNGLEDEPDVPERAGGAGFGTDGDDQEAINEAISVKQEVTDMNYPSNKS

[2] = target: T1, NAD-dependent protein deacetylase sirtuin-1 (Homo sapiens); test: (§1) Activation of human SIRT1 expressed in Escherichia coli BL21 by mass spectrometry assay
[3] = target: T2, NAD-dependent protein deacetylase sirtuin-1 (Homo sapiens, UniProt Q96EB6); test: as §1
T2 sequence (Q96EB6 whole entry): T1 sequence (whole entry)

[4] = target: T3, NAD-dependent protein deacetylase sirtuin-2 (Homo sapiens, UniProt Q8IXJ6); test: Activation of SIRT2 by mass spectrometry assay
T3 sequence (Q8IXJ6 whole entry): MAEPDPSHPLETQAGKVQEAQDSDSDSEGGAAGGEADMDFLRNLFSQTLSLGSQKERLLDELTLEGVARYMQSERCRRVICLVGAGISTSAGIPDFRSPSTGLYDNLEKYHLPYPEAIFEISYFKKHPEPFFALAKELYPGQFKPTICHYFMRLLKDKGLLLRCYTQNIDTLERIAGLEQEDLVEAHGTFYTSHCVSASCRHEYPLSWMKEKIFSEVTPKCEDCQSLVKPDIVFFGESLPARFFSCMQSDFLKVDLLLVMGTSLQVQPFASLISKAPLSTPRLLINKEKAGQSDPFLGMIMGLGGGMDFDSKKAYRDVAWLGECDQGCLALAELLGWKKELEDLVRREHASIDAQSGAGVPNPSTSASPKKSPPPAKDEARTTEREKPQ

[5] = target: T4, NAD-dependent protein deacetylase sirtuin-3, mitochondrial (Homo sapiens, UniProt Q9NTG7); test: Activation of SIRT3 by mass spectrometry assay
T4 sequence (Q9NTG7 whole entry): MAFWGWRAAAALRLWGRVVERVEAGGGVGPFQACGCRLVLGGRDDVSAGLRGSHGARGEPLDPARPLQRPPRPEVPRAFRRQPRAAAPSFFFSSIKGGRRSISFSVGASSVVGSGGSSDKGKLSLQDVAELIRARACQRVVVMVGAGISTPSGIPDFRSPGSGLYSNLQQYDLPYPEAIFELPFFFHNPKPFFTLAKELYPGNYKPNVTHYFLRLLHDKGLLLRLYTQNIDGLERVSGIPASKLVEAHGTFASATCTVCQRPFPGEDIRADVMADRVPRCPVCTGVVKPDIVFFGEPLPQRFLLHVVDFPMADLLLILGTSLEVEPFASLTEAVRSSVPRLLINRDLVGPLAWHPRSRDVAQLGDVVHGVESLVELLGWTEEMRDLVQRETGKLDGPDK

[6] = target: T1, NAD-dependent protein deacetylase sirtuin-1 (Homo sapiens); test: Activation of SIRT1 in human U2OS cells assessed as decrease in deacetylation level at 10 uM; format: cell-based
Summary of the method: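 U-2 OS cells seeded 1.5 × 10⁴/well; compounds in DMSO added after 24 h, then doxorubicin 1 μg/ml final to induce p53. Fixed, permeabilized, immunostained for Ac-Lys382-p53 and beta-tubulin, infrared scan; background-corrected acetyl signal normalized to tubulin, then to vehicle as % acetylated p53. Replicate plates co-treated with a SIRT1-specific inhibitor.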

[7] = target: T2, NAD-dependent protein deacetylase sirtuin-1; test: Binding affinity to human SIRT1 by isothermal titration calorimetry

Activity [1] | Activity [2] [%] | EC50 [3] [µM] | EC50 [4] [µM] | EC50 [5] [µM] | Activity [6] | Kd [7] [µM] | Structure (SMILES)
Active | 296 | 0.36 | > 300 | > 300 | Active | – | O=C(Nc1ccccc1-c1cn2c(CN3CC[C@@H](O)C3)csc2n1)c1ccc2ccccc2c1
Active | 447 | 2.9 | > 300 | > 300 | Active | 16.2 | COc1cc(C(=O)Nc2ccccc2-c2cn3c(CN4CCNCC4)csc3n2)cc(OC)c1OC
